This is a sample that favours compounds with a hit; in the whole collection about 4.1% have one here.
MEKK3 PB1 HTS: raises or lowers MEK5 binding to the human MEKK3 PB1 domain | AID 1529 | 290,000 compounds, 1.4% hits | bead-based flow cytometry, Alexa488-MEK5 binding to MEKK3; actives lie on both sides; 0 = blocked by unlabeled MEK5, 100 = vehicle | Q99759 | binding response (% of control), % at 10 µM;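 active = binding response more than 3 SD above or below the average of its plate-row segment, actives on both sides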;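 note: Alexa488 bead fluorescence after subtracting the streptavidin-only scavenger bead signal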
Target sequence (Q99759 whole entry, looked up, the tested form may be a part): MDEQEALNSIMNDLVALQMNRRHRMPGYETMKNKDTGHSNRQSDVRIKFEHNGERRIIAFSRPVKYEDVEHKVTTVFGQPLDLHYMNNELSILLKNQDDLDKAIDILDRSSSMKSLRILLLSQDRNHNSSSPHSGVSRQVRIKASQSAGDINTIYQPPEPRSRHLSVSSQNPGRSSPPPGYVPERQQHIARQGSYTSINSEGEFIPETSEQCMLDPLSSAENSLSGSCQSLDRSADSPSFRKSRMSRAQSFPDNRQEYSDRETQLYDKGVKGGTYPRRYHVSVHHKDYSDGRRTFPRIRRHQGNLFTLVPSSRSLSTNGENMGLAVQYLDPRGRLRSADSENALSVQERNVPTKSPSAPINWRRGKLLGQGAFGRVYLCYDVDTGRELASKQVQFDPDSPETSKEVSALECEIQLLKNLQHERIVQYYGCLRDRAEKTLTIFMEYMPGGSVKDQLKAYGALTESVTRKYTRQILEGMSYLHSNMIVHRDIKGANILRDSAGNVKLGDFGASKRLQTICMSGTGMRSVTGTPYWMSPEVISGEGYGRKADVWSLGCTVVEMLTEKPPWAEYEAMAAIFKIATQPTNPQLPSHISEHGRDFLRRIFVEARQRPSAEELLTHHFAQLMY
FID counter: displaces DNA intercalator in HCV helicase counter-screen; 290,000 compounds, 0.17% hits; inhibition, % at 7.9 µM; DNA fluorescent intercalator displacement, fluorescence; in the data active = inhibition above about 37%;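 note: 0% = vehicle and 100% = reference compound; higher means more ethidium bromide displaced from hairpin DNA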
T cruzi inh: T. cruzi replication inhibition. T. cruzi beta-gal in NIH3T3, luminescence, 90 h. inhibition, % (test concentration not listed). 300,000 compounds, 1.4% hits;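 active = mean inhibition across valid replicates above about 55%, limit read from the data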;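 note: signal also drops with host cell toxicity which is not excluded here; 0% = plate median of DMSO wells and 100% = zero luminescence signal; higher percent means less beta-gal luminescence so fewer parasites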
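Assay system: NIH/3T3 host cells with β-galactosidase reporter T. cruzi; input: 5,000 host fibroblasts per well; compound: single 50 nL compound addition per well in DMSO; timing: ≥90 h infection period, 3 h prior cell attachment; measured by: GalScreen β-gal luminescence, detergent lysis, 60 min; evaluation: percent inhibition of parasite-derived β-gal signal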
HCV NS3 hel inh: HCV NS3 helicase inhibition; NS3 helicase DNA unwinding, Cy5 molecular beacon fluorescence; inhibition, % at 10.9 µM; 290,000 compounds, 0.56% hits; AID 1800;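 active = inhibition above the mean of all tested compounds plus 3 SD, set per campaign, cut at about 35% in these data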;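 note: 0% = DMSO wells and 100% = thioflavine S control wells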
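Control set: DMSO versus 110 µM thioflavine S; Material: NS3 helicase fragment of HCV; Measured by: Cy5 fluorescence at 0 and 60 min, beacon hairpin quenching; Read-out basis: percent inhibition from t60/t0 fluorescence ratio; Times: reaction time 60 min, 25 °C; Repeats: single replicate; Compound dosing: single dose, 10.9 µM nominal final, DMSO 0.8% final.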
MEKK2 WT-MEK5: raises or lowers MEK5 binding to wildtype human MEKK2 PB1 domain; Q9Y2U5; bead flow cytometry, Alexa488-MEK5 binding to MEKK2 WT; actives lie on both sides; binding response (% of control), % at 10 µM; 290,000 compounds, 1.1% hits; AID 1531; in the data active = binding response below about 67% or above about 130%
MEKK2mut PB1 HTS: signal of MEK5 binding to mutant human MEKK2 PB1 domain; bead flow cytometry, Alexa488-MEK5 binding to MEKK2 mutant; percent response, % at 10 µM; 290,000 compounds, 0.35% hits; in the data active = percent response above about 24%, passing the limit was not always enough
MEKK2wt confirm: raises or lowers MEK5 binding to wildtype human MEKK2, retest; shares compounds with MEKK3 PB1 HTS; bead flow cytometry, Alexa488-MEK5 binding to MEKK2 WT; actives lie on both sides; binding response (% of control), % at 10 µM; 5,900 compounds, 2.4% hits; AID 1892; in the data active = binding response below about 16% or above about 210%; inactive = in between
MEKK2mut-MEK5: signal of MEK5 binding to mutant human MEKK2, retest; percent response, % at 10 µM; bead flow cytometry, Alexa488-MEK5 binding to MEKK2 mutant; 5,900 compounds, 2% hits; shares compounds with MEKK3 PB1 HTS; in the data active = percent response mostly above about 71%, no sharp cut-off; inactive = mostly below about 38%;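 note: higher means compound restores mutant binding toward wildtype level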
MEKK3-MEK5 inh: confirmation of inhibitors of MEK5 binding to human MEKK3; shares compounds with MEKK3 PB1 HTS; binding response (% of control), % at 10 µM; 5,900 compounds, 1.8% hits; bead flow cytometry, Alexa488-MEK5 binding to MEKK3; stronger effect = lower value;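 active = binding response below 72% of control, or above a set upper limit, though filed actives all read lower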;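 note: 100% = DMSO only wells and 0% = binding blocked by excess unlabeled MEK5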
An asterisk follows results filed as active; nt = no result given; [ ] = another dose, or the depositor's remark.

SMILES	MEKK3 PB1 HTS	FID counter	T cruzi inh	HCV NS3 hel inh	MEKK2 WT-MEK5	MEKK2mut PB1 HTS	MEKK2wt confirm	MEKK2mut-MEK5	MEKK3-MEK5 inh
Cc1ccc(N2CC(C(=O)N3CCN(Cc4ccc5c(c4)OCO5)CC3)CC2=O)cc1 (stereo unspecified)	104	-30	9	8	105	11	nt	nt	nt
O=C(NCc1ccco1)c1cc([N+](=O)[O-])ccc1N1CCOCC1	100	3	-8	5	102	1	nt	nt	nt
Cn1c(=O)c2ncn(CC(=O)Nc3nc(-c4ccc(Cl)cc4)cs3)c2n(C)c1=O	108	-5	3	-5	107	1	nt	nt	nt
CC(/C=C/c1ccccc1)=N/NC(=O)c1nc2nc(C)cc(C)n2n1	130*	-11	-10	8	117	1	97	0	100
CCOC(=O)c1cc(C#N)c(SCC(=O)c2cc(C#N)c(SC)nc2C)[nH]c1=O	74*[inhibitor]	-9	-7	-1	80	-14	102	-4	101
Cc1cc2nc(CCN(Cc3cccnc3)C(=S)Nc3ccccc3)[nH]c2cc1C	105	-3	46	-1	104	1	nt	nt	nt
CCCC(=O)NC(=S)NNC(=O)c1ccc([N+](=O)[O-])cc1	133*	0	-24	-10	100	4	95	3	99
CCCCNC(=O)CNC(=S)N(Cc1ccccc1F)C1CCCCC1	131*	-36	-16	-1	112	0	97	-2	102
CC(C(=O)NC(=O)NC1CCCCC1)N(C)CC(=O)Nc1ccc(F)c(F)c1F (stereo unspecified)	nt	nt	14	nt	nt	nt	nt	nt	nt
Cc1cc([N+](=O)[O-])cc2c1NC(=O)C2(O)N1CCCCCC1 (stereo unspecified)	163*	-5	17	3	118	2	111	4	106
O=c1cc(CO)[nH]cc1OCc1ccccc1	94	-1	-9	-12	102	-1	nt	nt	nt
CCn1cc(C(=O)N[C@@H](CCSC)C(=O)NCCCOC)c(=O)c2cc3c(cc21)OCO3	105	-21	-15	8	105	4	nt	nt	nt
Cc1ccc(C)c(N(C(=O)c2csnn2)C(C(=O)NC2CCCC2)c2ccncc2)c1 (stereo unspecified)	100	-18	-4	11	95	0	nt	nt	nt
O=C(NCCN1CCCCCC1)c1ccc(CS(=O)(=O)c2ccc(Br)cc2)o1	99	5	-10	-15	169*	26*	183	59	113
COc1ccc(CCNCC(O)Cn2c3ccccc3c3ccccc32)cc1OC (stereo unspecified)	106	26	61*	-59	159*	23	165	36	111
COc1ccc(-c2cc(C(F)(F)F)nc(N3CCOCC3)n2)cc1	100	-1	31	12	102	8	nt	nt	nt
O=C(N/N=C/c1cccc(F)c1)c1ccc(Cl)cc1	104	-4	-3	5	101	-2	nt	nt	nt
COc1cccc(OCCOCCOc2ccc(C)cc2[N+](=O)[O-])c1	146*	-10	0	-2	109	0	97	-2	102
O=[N+]([O-])c1cccc(S(=O)(=O)NCC2CC3CCC2C3)c1 (stereo unspecified)	95	-5	8	16	98	-6	nt	nt	nt
Cc1nn(CC(=O)Nc2ccccc2C(F)(F)F)c(=O)c2cccn12	91	-8	0	15	93	-4	nt	nt	nt
COc1ccc(N2CCN(C(=O)CSc3nnc4c(C)cc5cc(C)ccc5n34)CC2)cc1	nt	-10	19	4	nt	nt	nt	nt	nt
CSc1ccc(C(=O)NC2CCSc3ccccc32)cc1 (stereo unspecified)	101	-16	3	13	98	-2	nt	nt	nt
O=C(/C=C\c1ccccc1OC(=O)c1ccccc1F)c1cc2ccccc2o1	135*	4	-3	3	103	0	105	0	109
Brc1cc2ccccc2[n+](Cc2ccccc2)c1	nt	nt	11	nt	nt	nt	nt	nt	nt
CCCN1C(=O)/C(=C\C=C2/Sc3ccccc3N2CCO)SC1=S	68*[inhibitor]	-4	12	-1	33*[inhibitor]	-17	90	-8	96
SMILES	MEKK3 PB1 HTS	FID counter	T cruzi inh	HCV NS3 hel inh	MEKK2 WT-MEK5	MEKK2mut PB1 HTS	MEKK2wt confirm	MEKK2mut-MEK5	MEKK3-MEK5 inh
CC[N+](C)(C)CC/C=C1/c2ccccc2Sc2ccc(Cl)cc21	104	15	16	-45	111	5	nt	nt	nt
COc1ccc(C2NCCc3cc(OC)c(OC)cc32)cc1OC (stereo unspecified)	98	0	5	-2	109	4	nt	nt	nt
COc1ccc([N+](=O)[O-])cc1NC1CCCCC1	128*	2	12	1	123	7	99	-7	99
O=C(NC1CCCC1)C(c1cccnc1)N(C(=O)c1csnn1)c1ccc(F)cc1 (stereo unspecified)	102	-11	11	14	103	10	nt	nt	nt
O=C(c1nn(-c2ccccc2)c(=O)c2ccccc12)N1CCN(c2ccccn2)CC1	66*[inhibitor]	-23	-4	6	78	-5	102	1	99
CCOC(=O)C(NC(=O)Nc1ncccn1)(Oc1ccccc1)C(F)(F)F (stereo unspecified)	101	0	4	-8	100	1	nt	nt	nt
CC(C1CC2CCC1C2)n1c(-c2ccco2)n[nH]c1=S (stereo unspecified)	102	-22	-13	10	97	-5	nt	nt	nt
O=C(N=C1c2ccccc2CN1c1cccc(Cl)c1)c1cccnc1	56*[inhibitor]	0	-32	-5	88	-2	51	-23	90
CCCCN(C(=O)CSc1nnc2ccccn12)c1c(N)n(Cc2ccccc2)c(=O)[nH]c1=O	128*	-14	-6	5	106	0	108	7	102
